Results reported in ChEMBL document CHEMBL3352198, “Design, synthesis, biological evaluation of substituted benzofurans as DNA gyraseB inhibitors of Mycobacterium tuberculosis” (Bioorg Med Chem, 2014).
≈ marks a conversion by molar mass, not a printed value. Calls of active or inactive are those of the source. The rule behind the calls is not given here.

How the values were obtained:
[1] = tested on: Mycobacterium tuberculosis; assay: Antibacterial activity against Mycobacterium tuberculosis H37Rv after 7 days by microplate alamar blue assay method; assay type: functional; conditions: 168 h
Outline: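 Mtb H37Rv inoculum taken from fresh LJ medium, resuspended in 7H9-S (7H9, 0.1% casitone, 0.5% glycerol, OADC), adjusted to McFarland No. 1 and diluted 1:20. Two-fold serial drug dilutions in 7H9-S, with growth and sterile controls. Incubated 7 days at 37 °C, alamar blue added, reincubated overnight. MIC taken as lowest concentration preventing the blue-to-pink colour change.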

[2] = biological target: DNA gyrase subunit B (Mycobacterium smegmatis, UniProt P0C559); assay: Inhibition of 6-His-tagged Mycobacterium smegmatis GyrB expressed in Escherichia coli BL21 (DE3) pLysS cells incubated for 100 mins in presence of ATP by malachite green dye based ATP assay; design: species or system Mycolicibacterium smegmatis
Chain of DNA gyrase subunit B (P0C559 whole entry): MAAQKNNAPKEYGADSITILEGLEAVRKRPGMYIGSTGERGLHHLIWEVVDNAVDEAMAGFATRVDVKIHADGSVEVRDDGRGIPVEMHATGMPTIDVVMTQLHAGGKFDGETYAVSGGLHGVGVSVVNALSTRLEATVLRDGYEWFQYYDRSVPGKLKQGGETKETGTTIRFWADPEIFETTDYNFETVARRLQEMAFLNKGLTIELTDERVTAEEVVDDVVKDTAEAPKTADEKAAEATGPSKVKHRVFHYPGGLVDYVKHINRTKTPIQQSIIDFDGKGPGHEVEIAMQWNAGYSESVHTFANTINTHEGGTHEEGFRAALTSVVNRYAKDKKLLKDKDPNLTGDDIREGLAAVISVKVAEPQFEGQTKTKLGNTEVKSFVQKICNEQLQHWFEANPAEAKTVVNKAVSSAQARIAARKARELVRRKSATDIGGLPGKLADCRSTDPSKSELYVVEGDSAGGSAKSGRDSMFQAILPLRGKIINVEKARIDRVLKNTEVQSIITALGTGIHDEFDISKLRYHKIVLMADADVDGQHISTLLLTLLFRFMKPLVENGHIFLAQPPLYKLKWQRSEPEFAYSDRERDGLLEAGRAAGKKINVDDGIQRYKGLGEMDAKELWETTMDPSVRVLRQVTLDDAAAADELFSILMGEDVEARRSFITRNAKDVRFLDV

[3] = biological target: DNA gyrase subunit A/DNA gyrase subunit B (Mycobacterium tuberculosis (strain ATCC 25618 / H37Rv), UniProt P9WG45+P9WG47); assay: Inhibition of Mycobacterium tuberculosis DNA gyrase supercoiling activity using relaxed pBR322 substrate incubated for 30 mins by ethidium bromide staining method
Chain of DNA gyrase subunit A/DNA gyrase subunit B (P9WG45 whole entry): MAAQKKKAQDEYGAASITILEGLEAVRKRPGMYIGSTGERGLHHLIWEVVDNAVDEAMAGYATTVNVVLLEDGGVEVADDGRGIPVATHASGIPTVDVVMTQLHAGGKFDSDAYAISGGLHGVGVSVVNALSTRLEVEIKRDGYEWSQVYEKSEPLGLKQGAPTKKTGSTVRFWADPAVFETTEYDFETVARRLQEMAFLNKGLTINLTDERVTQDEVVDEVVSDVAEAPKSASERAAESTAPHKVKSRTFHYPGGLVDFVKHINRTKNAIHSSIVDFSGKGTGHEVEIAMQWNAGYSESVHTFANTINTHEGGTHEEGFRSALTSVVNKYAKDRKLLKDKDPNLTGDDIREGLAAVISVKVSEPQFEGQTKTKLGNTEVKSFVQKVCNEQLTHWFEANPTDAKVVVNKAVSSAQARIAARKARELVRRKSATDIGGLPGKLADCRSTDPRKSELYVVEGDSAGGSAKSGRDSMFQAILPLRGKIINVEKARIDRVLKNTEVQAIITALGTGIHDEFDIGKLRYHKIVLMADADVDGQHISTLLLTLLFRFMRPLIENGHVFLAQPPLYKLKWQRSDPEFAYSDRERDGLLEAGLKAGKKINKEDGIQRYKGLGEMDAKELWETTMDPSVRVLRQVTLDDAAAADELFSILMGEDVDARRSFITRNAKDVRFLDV
Chain of DNA gyrase subunit A/DNA gyrase subunit B (P9WG47 whole entry): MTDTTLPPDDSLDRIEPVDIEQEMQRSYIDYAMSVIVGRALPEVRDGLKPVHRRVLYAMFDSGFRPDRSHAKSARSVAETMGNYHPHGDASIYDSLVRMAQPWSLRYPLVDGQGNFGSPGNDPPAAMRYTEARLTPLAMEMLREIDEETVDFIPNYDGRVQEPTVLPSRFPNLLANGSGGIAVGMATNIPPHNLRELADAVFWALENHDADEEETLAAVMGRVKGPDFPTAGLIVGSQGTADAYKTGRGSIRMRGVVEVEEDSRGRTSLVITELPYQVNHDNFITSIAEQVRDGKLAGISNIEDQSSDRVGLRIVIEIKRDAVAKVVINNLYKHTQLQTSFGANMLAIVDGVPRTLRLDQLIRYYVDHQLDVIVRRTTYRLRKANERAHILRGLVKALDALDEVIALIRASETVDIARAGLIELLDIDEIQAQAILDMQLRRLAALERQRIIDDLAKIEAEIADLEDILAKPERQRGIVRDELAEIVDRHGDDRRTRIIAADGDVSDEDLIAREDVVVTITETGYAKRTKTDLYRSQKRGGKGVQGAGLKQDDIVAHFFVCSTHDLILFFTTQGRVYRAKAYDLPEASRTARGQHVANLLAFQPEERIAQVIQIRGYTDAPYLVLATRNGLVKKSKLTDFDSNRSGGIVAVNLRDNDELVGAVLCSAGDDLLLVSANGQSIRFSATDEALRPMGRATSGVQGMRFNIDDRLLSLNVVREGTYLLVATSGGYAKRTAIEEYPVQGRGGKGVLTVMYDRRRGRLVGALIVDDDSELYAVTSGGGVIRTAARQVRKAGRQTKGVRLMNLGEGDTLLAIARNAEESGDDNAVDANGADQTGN

[4] = Cytotoxicity against mouse RAW264.7 cells assessed as inhibition of cell viability at 100 uM after 48 hrs by MTT assay; assay type: cell-based; conditions: read-out: INH
Outline: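 RAW 264.7 mouse macrophages, 5 × 10^5 cells per well, exposed to compounds at 37 °C, 5% CO2 for 48 h. MTT added about 4 h before the end, then supernatant removed and DMSO added. Absorbance read at 560 nm against blank, triplicate wells per concentration, result expressed as % inhibition.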

[5] = biological target: DNA gyrase subunit B (Mycobacterium smegmatis) (UniProt P0C559); conditions: Mycolicibacterium smegmatis
Chain of DNA gyrase subunit B (Mycobacterium smegmatis) (P0C559 2-675 limits assumed): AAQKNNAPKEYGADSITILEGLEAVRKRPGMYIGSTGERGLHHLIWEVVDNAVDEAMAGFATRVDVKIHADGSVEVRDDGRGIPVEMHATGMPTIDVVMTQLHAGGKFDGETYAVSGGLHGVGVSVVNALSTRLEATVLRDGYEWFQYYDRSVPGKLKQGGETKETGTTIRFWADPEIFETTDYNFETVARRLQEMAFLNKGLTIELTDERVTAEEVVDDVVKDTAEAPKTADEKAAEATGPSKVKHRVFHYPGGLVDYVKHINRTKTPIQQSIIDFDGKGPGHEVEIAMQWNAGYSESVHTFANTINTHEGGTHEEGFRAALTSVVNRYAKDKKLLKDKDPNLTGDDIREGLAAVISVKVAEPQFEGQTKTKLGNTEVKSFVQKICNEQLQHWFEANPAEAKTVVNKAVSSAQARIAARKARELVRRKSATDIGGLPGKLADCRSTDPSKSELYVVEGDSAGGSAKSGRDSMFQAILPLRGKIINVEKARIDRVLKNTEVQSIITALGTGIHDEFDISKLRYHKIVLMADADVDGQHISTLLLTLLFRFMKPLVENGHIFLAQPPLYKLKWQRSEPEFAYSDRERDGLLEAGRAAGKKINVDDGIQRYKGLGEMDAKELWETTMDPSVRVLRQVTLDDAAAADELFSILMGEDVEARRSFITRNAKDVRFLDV

[6] = biological target: DNA gyrase subunit B (Escherichia coli) (UniProt P0AES6); assay: Inhibition of Escherichia coli GyrB at 50 uM
[7] = biological target: DNA gyrase subunit B (Staphylococcus aureus) (UniProt P0A0K8); assay: Inhibition of Staphylococcus aureus GyrB at 50 uM
Chain of DNA gyrase subunit B (Staphylococcus aureus) (P0A0K8 2-644 limits assumed): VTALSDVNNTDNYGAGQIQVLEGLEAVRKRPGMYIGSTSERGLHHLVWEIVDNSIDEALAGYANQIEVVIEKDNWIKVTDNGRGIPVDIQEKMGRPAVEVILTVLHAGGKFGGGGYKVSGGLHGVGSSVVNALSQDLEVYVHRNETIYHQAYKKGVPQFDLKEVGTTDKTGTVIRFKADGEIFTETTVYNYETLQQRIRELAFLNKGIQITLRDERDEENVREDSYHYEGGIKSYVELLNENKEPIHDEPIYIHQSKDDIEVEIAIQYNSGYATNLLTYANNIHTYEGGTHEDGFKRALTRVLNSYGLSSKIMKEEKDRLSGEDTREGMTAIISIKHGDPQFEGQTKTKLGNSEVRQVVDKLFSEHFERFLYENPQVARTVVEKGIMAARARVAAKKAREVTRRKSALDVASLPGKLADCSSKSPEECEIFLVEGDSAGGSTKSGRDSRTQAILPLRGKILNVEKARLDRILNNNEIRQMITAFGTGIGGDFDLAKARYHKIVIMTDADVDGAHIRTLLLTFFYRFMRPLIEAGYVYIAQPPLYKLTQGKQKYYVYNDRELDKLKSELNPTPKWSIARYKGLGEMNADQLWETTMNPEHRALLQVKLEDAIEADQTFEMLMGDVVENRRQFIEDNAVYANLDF

Compound | MIC [1] [µM] | IC50 [2] [µM] | IC50 [3] [µM] | cytotoxicity at 48 h, 100 µM [4] [%] | ΔTm [5] [°C] | inhibition [6] | inhibition [7]
CC1COc2c(N3CCN(C)CC3)c(F)cc3c(=O)c(C(=O)O)cn1c23 (stereo unspecified) [OFLOXACIN] | 2.16 (≈ 0.781 µg/mL) |  |  |  |  |  | 
CCOC(=O)c1cc2cc(N3CCN(C(=O)c4c(Cl)cccc4Cl)CC3)ccc2o1 | 10 (≈ 4.49 µg/mL) | 10.7 | 3.1 | 6.98 |  |  | 
CCOC(=O)c1cc2cc(N3CCN(C(=O)c4cccc(OC)c4)CC3)ccc2o1 | 9.67 (≈ 3.95 µg/mL) | 5.01 | 2.52 | 15.3 |  |  | 
CCOC(=O)c1cc2cc(N3CCN(C(=O)CCc4ccc(F)cc4)CC3)ccc2o1 | 9.57 (≈ 4.06 µg/mL) | 6.14 | 3.13 | 14.7 |  |  | 
CCOC(=O)c1cc2cc(N3CCN(C(=O)c4ccc(C5CCOCC5)cc4)CC3)ccc2o1 | 9.8 (≈ 4.53 µg/mL) | 6.7 | 0.91 | 6.75 |  |  | 
CCOC(=O)c1cc2cc(N3CCN(C(=O)c4nccnc4Cl)CC3)ccc2o1 | 13.9 (≈ 5.77 µg/mL) | 12.7 | 3.12 | 30.1 |  |  | 
CCOC(=O)c1cc2cc(N3CCN(C(=O)Cc4ccc(Br)cc4)CC3)ccc2o1 | 19.8 (≈ 9.33 µg/mL) | 16.6 | 5.2 | 53 |  |  | 
CCOC(=O)c1cc2cc(N3CCN(C(=O)COc4ccccc4)CC3)ccc2o1 | 9.35 (≈ 3.82 µg/mL) | 3.97 | 1.14 | 7.65 |  |  | 
CCOC(=O)c1cc2cc(N3CCN(C(=O)C4CCN(C(=O)OC(C)(C)C)CC4)CC3)ccc2o1 | 9.18 (≈ 4.46 µg/mL) | 3.2 | 0.81 | 3.21 | 2.7 | inactive | inactive
CCOC(=O)c1cc2cc(N3CCN(C(=O)c4ccccc4OC(F)(F)F)CC3)ccc2o1 | 30.2 (≈ 14 µg/mL) | 29.2 | 15.6 | 27 |  |  | 
CCOC(=O)c1cc2cc(N3CCN(C(=O)Cc4ccc(OC)cc4)CC3)ccc2o1 | 18.2 (≈ 7.68 µg/mL) | 10.2 | 7.4 | 7.39 |  |  | 
CCOC(=O)c1cc2cc(N3CCN(C(=O)C4Cc5ccccc5N4)CC3)ccc2o1 (stereo unspecified) | 9.23 (≈ 3.87 µg/mL) | 3.89 | 0.84 | 29.8 |  |  | 
CCOC(=O)c1cc2cc(N3CCN(C(=O)CC4CCCCC4)CC3)ccc2o1 | 38.4 (≈ 15.3 µg/mL) | 36.3 | 25.2 | 31.4 |  |  | 
CO[C@@H]1[C@@H](OC(N)=O)[C@@H](O)[C@H](Oc2ccc3c(O)c(NC(=O)c4ccc(O)c(CC=C(C)C)c4)c(=O)oc3c2C)OC1(C)C [NOVOBIOCIN] | > 200 |  |  | 19.4 |  |  | 
CCOC(=O)c1cc2cc(N3CCN(C(=O)c4ccc(C(F)(F)F)cc4)CC3)ccc2o1 | 54 (≈ 24.1 µg/mL) | 52.1 | 45.1 | 3.5 |  |  | 
CCOC(=O)c1cc2cc(N3CCN(C(=O)c4ccccc4C(F)(F)F)CC3)ccc2o1 | 38.4 (≈ 17.2 µg/mL) | 36.9 | 26.3 | 14 |  |  | 

Compound | MIC [1] [µM] | IC50 [2] [µM] | IC50 [3] [µM] | cytotoxicity at 48 h, 100 µM [4] [%] | ΔTm [5] [°C] | inhibition [6] | inhibition [7]
CCOC(=O)c1cc2cc(N3CCN(C(=O)c4c(F)cc(OC)cc4F)CC3)ccc2o1 | 25.4 (≈ 11.3 µg/mL) | 24.2 | 9.8 | 7.03 |  |  | 
NNC(=O)c1ccncc1 [ISONIAZID] | 0.66 (≈ 0.0905 µg/mL) |  |  |  |  |  | 
CCOC(=O)c1cc2cc(N3CCN(C(=O)Cc4ccccc4)CC3)ccc2o1 | 12.3 (≈ 4.84 µg/mL) | 9.2 | 6.81 | 15.1 |  |  | 
CC[C@@H](CO)NCCN[C@@H](CC)CO [ETHAMBUTOL] | 9.84 (≈ 2.01 µg/mL) |  |  |  |  |  | 
CCOC(=O)c1cc2cc(N3CCN(C(=O)c4cccnc4Cl)CC3)ccc2o1 | 11 (≈ 4.54 µg/mL) | 7.94 | 1.5 | 7.55 |  |  | 
CCOC(=O)c1cc2cc(N3CCN(C(=O)c4cccc5ccccc45)CC3)ccc2o1 | 13.2 (≈ 5.64 µg/mL) | 9.08 | 3.6 | 3.64 |  |  | 
CCOC(=O)c1cc2cc(N3CCN(C(=O)Cc4ccc(Cl)cc4)CC3)ccc2o1 | 20.2 (≈ 8.63 µg/mL) | 14.5 | 8.9 | 29.2 |  |  | 
CCOC(=O)c1cc2cc(N3CCN(C(=O)c4ccco4)CC3)ccc2o1 | 43.6 (≈ 16.1 µg/mL) | 37.3 | 24.4 | 17 |  |  | 
CCOC(=O)c1cc2cc(N3CCN(C(=O)Cc4c(F)cc(F)cc4F)CC3)ccc2o1 | 17.1 (≈ 7.61 µg/mL) | 12.4 | 6.1 | 14 |  |  | 
CCOC(=O)c1cc2cc(N3CCN(C(=O)Cc4ccc(F)cc4)CC3)ccc2o1 | 40.2 (≈ 16.5 µg/mL) | 38.4 | 26.9 | 30.4 |  |  | 
COc1c(N2C[C@@H]3CCCN[C@@H]3C2)c(F)cc2c(=O)c(C(=O)O)cn(C3CC3)c12 [MOXIFLOXACIN] | 8.6 (≈ 3.45 µg/mL) | > 50 |  |  |  |  | 
CCOC(=O)c1sc(-c2ccccc2)nc1N1CCC(NCc2ccc(F)cc2)CC1 | 28.4 (≈ 12.5 µg/mL) |  |  |  |  |  | 
CCOC(=O)c1cc2cc(N3CCN(C(=O)c4c(F)cccc4F)CC3)ccc2o1 | 11.6 (≈ 4.81 µg/mL) | 6.21 | 2.9 | 7.54 |  |  | 
CCOC(=O)c1cc2cc(N3CCN(C(=O)c4ncccc4C(F)(F)F)CC3)ccc2o1 | 26.7 (≈ 11.9 µg/mL) | 23.4 | 7.81 | 14 |  |  | 
CCOC(=O)c1cc2cc(N3CCN(C(=O)CC(C)C)CC3)ccc2o1 | 32.1 (≈ 11.5 µg/mL) | 41.1 | 29.1 | 8.71 |  |  | 
